34 compounds from the M2OR odorant receptor database can be followed below.

The test has as its target T1, OR1G1 (Homo sapiens) (UniProt P47890).
T1 sequence (whole entry): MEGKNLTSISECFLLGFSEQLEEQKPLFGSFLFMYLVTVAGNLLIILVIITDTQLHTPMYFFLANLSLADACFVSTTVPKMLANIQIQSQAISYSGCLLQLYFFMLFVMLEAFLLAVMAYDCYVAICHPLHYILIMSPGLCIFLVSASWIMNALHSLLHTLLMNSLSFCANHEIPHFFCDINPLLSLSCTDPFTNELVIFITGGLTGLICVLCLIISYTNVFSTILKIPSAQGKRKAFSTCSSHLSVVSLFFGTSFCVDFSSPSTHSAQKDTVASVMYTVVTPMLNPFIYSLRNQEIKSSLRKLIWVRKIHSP
The note with it: stereoisomer not certain. The method, boiled down:
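Values were gathered from published papers (main text and supplementary material), with extra details requested from the original authors when needed, and checked for typos and inconsistencies. Each receptor–molecule pair is called responsive (active) if the original authors judged the measured signal statistically different from baseline, and non-responsive (inactive) otherwise. Assay methods varied by source, often transient mammalian cell-line luciferase assays. Recorded details include cell line, G-protein, co-transfected protein and tags.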

Turning to `CCCCCCCCCC(=O)[O-].[H+]`, the “odorant receptor agonist call” value is “active”.

`CC(=O)C(C)O` (centres undefined): the “odorant receptor agonist call” value was “active”. In the case of `c1cscn1`, the “odorant receptor agonist call” value is “active”.

As to `CCCCCC(=O)OC`, the “odorant receptor agonist call” value is “inactive”. On to `CCCCCCCCC(OC(C)=O)OC(C)=O`, for which the “odorant receptor agonist call” value is “active”. As to `c1ccc2ncccc2c1`, the “odorant receptor agonist call” value was “active”.

Turning to `CCCCCCCCC(C)=O`, the “odorant receptor agonist call” value is “inactive”. As to `CC=Cc1ccc(OC)cc1`, the “odorant receptor agonist call” value is “active”. Then `CCCCCCCCCCCC=O`, with “inactive”. For `O=c1ccc2ccccc2o1`, the “odorant receptor agonist call” value is “active”. Regarding `CCCCC(CC)CO` (centres undefined), the “odorant receptor agonist call” value is “active”. To `CC(C)CCCC(C)(C)O` belongs “inactive”; to `CCCCCC(=O)CC`, “inactive”.

Regarding `CCCCCCCCC(=O)O`, the “odorant receptor agonist call” value is “active”.

With `CCCCCC(O)CC` (centres undefined), the “odorant receptor agonist call” value is “active”. Take `CC(=O)OCCC(C)C`: the “odorant receptor agonist call” value is “active”.

Consider `CCCCCCCCCO`, for which the “odorant receptor agonist call” value is “active”. Turning to `CC(C)=CCCC(C)=CC#N`, the “odorant receptor agonist call” value is “inactive”. `CCCCOC(=O)CCC`: the “odorant receptor agonist call” value was “inactive”. `COc1nccnc1CC(C)C`: the “odorant receptor agonist call” value is “inactive”. As to `CCCCCC1COCCC1OC(C)=O` (centres undefined), the “odorant receptor agonist call” value is “inactive”. To `CC1=CCC2CC1C2(C)C` (centres undefined) belongs “inactive”; to `CCCCCCCC(C)=O`, “active”; to `CCCCCCC(C)O` (centres undefined), “active”. On to `CCCCCCCC(=O)OCC`, for which the “odorant receptor agonist call” value is “active”. Then `CC12CCC(CC1=O)C2(C)C` (centres undefined), with “active”; and `C=C(C)C1CC=C(C)CC1` (centres undefined), with “active”; and `Cc1occc(=O)c1O`, with “active”. To `CCCCCCC(=O)CC` belongs “active”.

In the case of `CCCC(=O)OCC`, the “odorant receptor agonist call” value is “active”.

With `CCC(=O)O`, the “odorant receptor agonist call” value is “inactive”.

For `CCCCCC(=O)OCC`, the “odorant receptor agonist call” value is “inactive”.

As to `O=C(O)C=Cc1ccccc1`, the “odorant receptor agonist call” value is “inactive”. For `OCc1ccccc1`, the “odorant receptor agonist call” value was “active”.
